Activity, Retention_time and Retention time data for 13 molecules are collected here from ChEMBL document CHEMBL3351651 (Bioorg Med Chem, 2014).

The test system of data set [1] is Mus musculus. As to the kind of experiment: Hypolipidiemic activity in tyloxapol-induced ICR mouse hyperlipidemic model assessed as reduction in serum cholesterol level at 25 mg/kg, ip after 24 hrs. Format: functional. Also on record: scale not given: the % may be the effect or the level left. The settings on record: route intraperitoneal.
Data set [2] concerns Mus musculus. As to the kind of experiment: Hypolipidiemic activity in tyloxapol-induced ICR mouse hyperlipidemic model assessed as reduction in serum cholesterol level at 50 mg/kg, ip after 24 hrs. The class given is functional. More on the design: scale not given: the % may be the effect or the level left. The settings on record: route intraperitoneal.
The subject of data set [3] is Mus musculus. In words: Hypolipidiemic activity in tyloxapol-induced ICR mouse hyperlipidemic model assessed as reduction in serum cholesterol level at 100 mg/kg, ip after 24 hrs. Also on record: scale not given: the % may be the effect or the level left. To be noted: route intraperitoneal. Format: functional.
Data set [4] has as its system Mus musculus. As to the kind of experiment: Hypolipidiemic activity in tyloxapol-induced ICR mouse hyperlipidemic model assessed as reduction in serum LDL-cholesterol level at 25 mg/kg, ip after 24 hrs. Format: functional. Also on record: scale not given: the % may be the effect or the level left. The settings on record: route intraperitoneal.
Data set [5] concerns Mus musculus. In words: Hypolipidiemic activity in tyloxapol-induced ICR mouse hyperlipidemic model assessed as reduction in serum LDL-cholesterol level at 50 mg/kg, ip after 24 hrs. The class given is functional. Also on record: scale not given: the % may be the effect or the level left. To be noted: route intraperitoneal.
Data set [6] deals with Mus musculus. As to the kind of experiment: Hypolipidiemic activity in tyloxapol-induced ICR mouse hyperlipidemic model assessed as reduction in serum LDL-cholesterol level at 100 mg/kg, ip after 24 hrs. Format: functional. Also on record: scale not given: the % may be the effect or the level left. To be noted: route intraperitoneal.
Data set [7] has as its system Mus musculus. In words: Hypolipidiemic activity in tyloxapol-induced ICR mouse hyperlipidemic model assessed as increase in serum HDL-cholesterol level at 25 mg/kg, ip after 24 hrs. Format: functional. The settings on record: route intraperitoneal.
Data set [8] deals with Mus musculus. In words: Hypolipidiemic activity in tyloxapol-induced ICR mouse hyperlipidemic model assessed as increase in serum HDL-cholesterol level at 50 mg/kg, ip after 24 hrs. The class given is functional. To be noted: route intraperitoneal.
Data set [9] deals with Mus musculus. In words: Hypolipidiemic activity in tyloxapol-induced ICR mouse hyperlipidemic model assessed as increase in serum HDL-cholesterol level at 100 mg/kg, ip after 24 hrs. Format: functional. To be noted: route intraperitoneal.
Data set [10] deals with Mus musculus. As to the kind of experiment: Hypolipidiemic activity in tyloxapol-induced ICR mouse hyperlipidemic model assessed as reduction in serum triglyceride level at 25 mg/kg, ip after 24 hrs. Format: functional. More on the design: scale not given: the % may be the effect or the level left. To be noted: route intraperitoneal.
The subject of data set [11] is Mus musculus. In words: Hypolipidiemic activity in tyloxapol-induced ICR mouse hyperlipidemic model assessed as reduction in serum triglyceride level at 50 mg/kg, ip after 24 hrs. Format: functional. Also on record: scale not given: the % may be the effect or the level left. To be noted: route intraperitoneal.
The test system of data set [12] is Mus musculus. In words: Hypolipidiemic activity in tyloxapol-induced ICR mouse hyperlipidemic model assessed as reduction in serum triglyceride level at 100 mg/kg, ip after 24 hrs. Format: functional. More on the design: scale not given: the % may be the effect or the level left. The settings on record: route intraperitoneal.
The nature of data set [13]: Metabolic stability in presence of pepsin (unknown origin) assessed as retention time by HPLC analysis. Format: ADME. To be noted: human, isolated protein.
Data set [14] can be described thus: Metabolic stability in presence of alpha-chymotrypsin (unknown origin) assessed as retention time by HPLC analysis. The class given is ADME. The settings on record: human.
Data set [15] concerns Mus musculus. In words: Hypolipidiemic activity in tyloxapol-induced ICR mouse hyperlipidemic model assessed as reduction in serum cholesterol level at 17 mg/kg, ip after 24 hrs. Format: functional. More on the design: scale not given: the % may be the effect or the level left. To be noted: route intraperitoneal. The method in brief: (§1)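 Male ICR mice (25–30 g) were kept at 24 °C with a 12 h light/dark cycle on standard pellet diet with free water. Hyperlipidemia was induced with tyloxapol (400 per table) and test agents were given ip. After 24 h, retro-orbital blood was centrifuged and serum TC, HDL-C and TG were measured. LDL-C was calculated by the Friedewald equation. Assays were run in duplicate; values are means of 6 mice.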

Data set [16] deals with Mus musculus. As to the kind of experiment: Hypolipidiemic activity in tyloxapol-induced ICR mouse hyperlipidemic model assessed as reduction in serum LDL-cholesterol level at 17 mg/kg, ip after 24 hrs. The class given is functional. More on the design: scale not given: the % may be the effect or the level left. To be noted: route intraperitoneal. The procedure, abridged:
as §1

Data set [17] concerns Mus musculus. In words: Hypolipidiemic activity in tyloxapol-induced ICR mouse hyperlipidemic model assessed as increase in serum HDL-cholesterol level at 17 mg/kg, ip after 24 hrs. The class given is functional. The settings on record: route intraperitoneal. The method in brief:
as §1

Data set [18] has as its system Mus musculus. In words: Hypolipidemic activity in tyloxapol-induced ICR mouse hyperlipidemic model assessed as reduction in serum triglyceride level at 17 mg/kg, ip after 24 hrs. Format: functional. Also on record: scale not given: the % may be the effect or the level left. The settings on record: route intraperitoneal. The procedure, abridged:
as §1

In the case of `CCCc1cc(OC)c(OCC(=O)OC)cc1O`, the Activity was -79.77% in data set [1]; -80.21% in data set [2]; -74.02% in [3]; -89.32% in data set [4]; -87.97% in [5]; -81.23% in data set [6]. In addition, the Activity in [7] was 91.53%; in data set [8], 57.63%; in data set [9], 50.85%; in [10] it was -84.13%; in [11], -81.93%; in data set [12] it was -71.38%.

Regarding `CCCc1cc(OC)c(OC)cc1O`, the Activity in [1] is given as -71.84%; in [2], -66.7%; in [3], -69.22%; in data set [4], -78.15%; in [5] it was -71.61%; in data set [6], -73.63%. Further, the Activity in [7] is 49.15%; in data set [8] it was 25.42%; in data set [9], 15.25%; in data set [10], -82.75%; in [11], -73.85%; in data set [12] it was -77.98%.

As to `COc1cc(O)c(C(C)=O)cc1OC`, the Activity in data set [1] is on record as -71.84%; in data set [2], -80.09%; in data set [3] it was -80.12%; in data set [4], -76.23%; in data set [5] it was -87.01%; in [6], -87.68%. The Activity in data set [7] is recorded as -4.75%; in data set [8] it was 44.07%; in [9] it was 55.93%; in [10] it was -59.63%; in [11] it was -80.92%; in [12], -82.11%. In addition, the Retention_time in [13] is reported as 8.57 min; in data set [14], 8.58 min.

On to `CCCCc1cc(OC)c(OCC(=O)OC)cc1O`, for which the Activity in [1] is recorded as -70.62%; in [2], -59.46%; in data set [3], -79.95%; in [4] it was -77.77%; in data set [5], -62.75%; in data set [6], -89.51%. Moreover, the Activity in data set [7] was 11.86%; in data set [8] it was -3.39%; in data set [9], 89.83%; in [10] it was -20.46%; in [11], -49.82%; in data set [12], -82.75%. The Retention_time in data set [13] was found to be 13.81 min; in data set [14] it was 13.8 min.

For `CCc1cc(OC)c(OC)cc1O`, the Activity in data set [1] is reported as -67.13%; in data set [2] it was -73.41%; in data set [3], -75.85%; in [4], -72.47%; in [5], -78.34%; in data set [6] it was -83.93%. For the same molecule, the Activity is recorded as 33.9% in data set [7]; 25.42% in [8]; 71.19% in data set [9]; -76.79% in data set [10]; -86.97% in [11]; -81.65% in data set [12]. For the same molecule, the Retention_time in data set [13] is listed as 6.95 min. In data set [14], the Retention time turned out to be 6.94 min.

Turning to `CCCCc1cc(OC)c(OC)cc1O`, the Activity in data set [1] is -70.1%; in [2], -67.04%; in data set [3] it was -70.1%; in data set [4], -74.78%; in data set [5], -70.93%; in data set [6] it was -74.69%. Besides, the Activity was 23.73% in data set [7]; 11.86% in [8]; 23.73% in [9]; -82.57% in [10]; -79.17% in data set [11]; -83.94% in [12]. Besides, the Retention_time in data set [13] is recorded as 12.45 min; in data set [14], 12.44 min.

Regarding `CCc1cc(OC)c(OCC(=O)OC)cc1O`, the Activity was -79.08% in data set [1]; -69.22% in data set [2]; -78.2% in data set [3]; -86.14% in data set [4]; -75.26% in data set [5]; -82.58% in data set [6]. For the same molecule, the Activity in data set [7] is 40.68%; in data set [8], 28.81%; in [9], -3.39%; in data set [10] it was -72.94%; in data set [11], -59.63%; in [12], -75.87%. In addition, the Retention_time in [13] and in data set [14] was 7.78 min in each case.

Regarding `CCC(=O)c1cc(OC)c(OC)cc1O`, the Activity in [1] was -81.69%; in data set [2], -81.95%; in data set [3], -81.43%; in [4], -86.72%; in data set [5], -87.68%; in [6], -88.35%. The Activity is given as 6.78% in data set [7]; 16.95% in data set [8]; 40.68% in [9]; -80.09% in data set [10]; -81.01% in data set [11]; -80.92% in data set [12].

On to `CCCC(=O)c1cc(OC)c(OC)cc1O`, for which the Activity in [1] is -74.28%; in data set [2] it was -81.4%; in data set [3], -83.26%; in data set [4], -80.65%; in data set [5] it was -87.97%; in data set [6] it was -88.74%. In addition, the Activity in data set [7] was 33.9%; in [8], 30.51%; in data set [9], 8.47%; in [10], -69.54%; in data set [11] it was -77.25%; in data set [12], -79.36%. Also, the Retention_time stood at 13.84 min in data set [13] and 13.83 min in data set [14].

Consider `COC(=O)COc1cc(O)c(C(C)=O)cc1OC`, for which the Activity in data set [1] was -74.72%; in data set [2], -72.71%; in data set [3], -75.33%; in [4], -81.62%; in data set [5], -76.9%; in [6], -85.76%. Further, the Activity in data set [7] was 8.47%; in data set [8], 1.69%; in data set [9] it was 13.56%; in data set [10], -28.62%; in data set [11], -74.77%; in [12], -51.38%. Moreover, the Retention_time in data set [13] worked out at 8.67 min; in [14] it was 8.68 min.

As to `CCC(=O)c1cc(OC)c(OCC(=O)OC)cc1O`, the Activity in data set [1] is reported as -68.18%; in data set [2], -66.87%; in [3] it was -74.46%; in data set [4], -72.18%; in [5] it was -76.03%; in data set [6] it was -81.33%. For the same molecule, the Activity in [7] is -3.39%; in [8], 66.1%; in data set [9], 45.76%; in data set [10], -59.82%; in data set [11], -31.93%; in data set [12] it was -75.41%.

Take `CCCC(=O)c1cc(OC)c(OCC(=O)OC)cc1O`: the Activity in data set [1] was -78.38%; in data set [2], -49.26%; in [3] it was -73.23%; in data set [4] it was -84.7%; in data set [5] it was -54.28%; in [6], -79.4%. The Activity is 30.51% in data set [7]; 20.34% in data set [8]; 35.59% in data set [9]; -73.12% in data set [10]; -27.8% in [11]; -73.58% in [12]. The Retention_time in [13] came to 13.16 min; in data set [14] it was 13.18 min.

As for `CCC(C)(C)C(=O)O[C@H]1C[C@@H](C)C=C2C=C[C@H](C)[C@H](CC[C@@H]3C[C@@H](O)CC(=O)O3)[C@H]21` [SIMVASTATIN], the Activity is -63.46% in [15], -84.31% in [16], 292.2% in [17] and -57% in data set [18].
